Reference: ChEMBL document CHEMBL3108770, “Discovery and biological evaluation of novel 1,4-benzoquinone and related resorcinol derivatives that inhibit 5-lipoxygenase” (Eur J Med Chem, 2013)

What was measured:
[1] = target: T1, Polyunsaturated fatty acid 5-lipoxygenase (Homo sapiens) (UniProt P09917); assay: Inhibition of human recombinant 5-LO expressed in Escherichia coli BL21 using arachidonic acid as substrate assessed as residual activity at 10 uM after 10 mins
T1 sequence (whole entry): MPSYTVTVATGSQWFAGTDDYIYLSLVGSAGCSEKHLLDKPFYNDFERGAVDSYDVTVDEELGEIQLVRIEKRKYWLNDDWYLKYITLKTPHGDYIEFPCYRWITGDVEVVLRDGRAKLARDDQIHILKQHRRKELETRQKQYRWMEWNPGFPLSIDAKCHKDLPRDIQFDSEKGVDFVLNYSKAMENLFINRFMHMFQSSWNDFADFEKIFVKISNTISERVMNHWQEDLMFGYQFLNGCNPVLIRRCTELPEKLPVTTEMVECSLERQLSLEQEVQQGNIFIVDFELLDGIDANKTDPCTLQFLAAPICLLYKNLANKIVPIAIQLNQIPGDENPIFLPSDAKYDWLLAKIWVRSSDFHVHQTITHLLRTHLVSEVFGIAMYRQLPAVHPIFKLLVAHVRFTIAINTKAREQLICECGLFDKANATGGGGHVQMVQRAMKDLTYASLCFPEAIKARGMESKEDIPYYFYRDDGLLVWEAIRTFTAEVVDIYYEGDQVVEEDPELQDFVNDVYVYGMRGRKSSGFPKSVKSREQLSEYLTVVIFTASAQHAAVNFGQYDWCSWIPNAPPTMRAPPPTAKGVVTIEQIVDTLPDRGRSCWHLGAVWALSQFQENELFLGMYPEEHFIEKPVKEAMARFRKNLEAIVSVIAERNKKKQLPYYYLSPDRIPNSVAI

[2] = target: T2, Polyunsaturated fatty acid lipoxygenase ALOX12 (Homo sapiens) (UniProt P18054); assay: Inhibition of 12-LO in human PMNL using arachidonic acid as substrate assessed as residual activity at 10 uM preincubated for 15 mins
T2 sequence (whole entry): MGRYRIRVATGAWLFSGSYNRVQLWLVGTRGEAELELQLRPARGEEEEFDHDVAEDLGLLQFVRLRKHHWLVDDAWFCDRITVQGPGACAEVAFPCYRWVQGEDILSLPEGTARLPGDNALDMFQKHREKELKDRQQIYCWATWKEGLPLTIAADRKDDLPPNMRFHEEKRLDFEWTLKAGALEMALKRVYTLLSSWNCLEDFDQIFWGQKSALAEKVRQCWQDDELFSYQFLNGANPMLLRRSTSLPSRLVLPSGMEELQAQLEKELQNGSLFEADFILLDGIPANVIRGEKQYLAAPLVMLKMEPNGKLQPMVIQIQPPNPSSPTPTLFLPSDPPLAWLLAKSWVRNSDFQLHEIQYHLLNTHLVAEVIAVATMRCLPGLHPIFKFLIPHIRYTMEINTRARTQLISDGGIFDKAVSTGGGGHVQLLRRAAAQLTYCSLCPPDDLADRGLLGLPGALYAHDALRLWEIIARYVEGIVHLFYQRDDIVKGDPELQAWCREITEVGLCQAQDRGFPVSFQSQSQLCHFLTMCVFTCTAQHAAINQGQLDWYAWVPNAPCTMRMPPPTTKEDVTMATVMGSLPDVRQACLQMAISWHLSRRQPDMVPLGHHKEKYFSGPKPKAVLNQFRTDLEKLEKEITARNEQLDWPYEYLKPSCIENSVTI
Method in brief: (§1)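 PMNL were isolated from buffy coats by dextran sedimentation, Nycoprep centrifugation and hypotonic lysis of erythrocytes, then resuspended in PBS pH 7.4 with 1 mg/mL glucose and 1 mM CaCl₂. Cells were pre-incubated with compound for 15 min at 37 °C, then stimulated with A23187 plus AA for 10 min at 37 °C. 15-LO comes from eosinophils and 12-LO from adhering platelets in the preparation. After methanol/HCl stop and PGB₁ addition, metabolites were extracted and quantified by HPLC. Mean ± S.E.M., n = 3–4.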

[3] = target: T3, Polyunsaturated fatty acid 5-lipoxygenase (Homo sapiens, UniProt P09917); assay: Inhibition of human recombinant 5-LO expressed in Escherichia coli BL21 using arachidonic acid as substrate after 10 mins
T3 sequence (P09917 whole entry): T1 sequence (whole entry)
Method in brief: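 Purified 5-LO was diluted in PBS/EDTA and pre-incubated with compound for 5–10 min at 4 °C, then pre-warmed for 30 s at 37 °C. The reaction was started with 2 mM CaCl₂ plus AA, run 10 min at 37 °C and stopped with ice-cold methanol. Products were analysed by HPLC.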

[4] = target: T3, Polyunsaturated fatty acid 5-lipoxygenase; assay: Inhibition of 5-LO in human PMNL using arachidonic acid as substrate preincubated for 15 mins; method in brief: as §1
[5] = target: T1, Polyunsaturated fatty acid 5-lipoxygenase (Homo sapiens); assay: Inhibition of 5-LO in human PMNL using arachidonic acid as substrate assessed as residual activity at 10 uM preincubated for 15 mins; method in brief: as §1
[6] = target: T4, Polyunsaturated fatty acid lipoxygenase ALOX15 (Homo sapiens) (UniProt P16050); assay: Inhibition of 15-LO in human PMNL using arachidonic acid as substrate assessed as residual activity at 10 uM preincubated for 15 mins; method in brief: as §1
T4 sequence (whole entry): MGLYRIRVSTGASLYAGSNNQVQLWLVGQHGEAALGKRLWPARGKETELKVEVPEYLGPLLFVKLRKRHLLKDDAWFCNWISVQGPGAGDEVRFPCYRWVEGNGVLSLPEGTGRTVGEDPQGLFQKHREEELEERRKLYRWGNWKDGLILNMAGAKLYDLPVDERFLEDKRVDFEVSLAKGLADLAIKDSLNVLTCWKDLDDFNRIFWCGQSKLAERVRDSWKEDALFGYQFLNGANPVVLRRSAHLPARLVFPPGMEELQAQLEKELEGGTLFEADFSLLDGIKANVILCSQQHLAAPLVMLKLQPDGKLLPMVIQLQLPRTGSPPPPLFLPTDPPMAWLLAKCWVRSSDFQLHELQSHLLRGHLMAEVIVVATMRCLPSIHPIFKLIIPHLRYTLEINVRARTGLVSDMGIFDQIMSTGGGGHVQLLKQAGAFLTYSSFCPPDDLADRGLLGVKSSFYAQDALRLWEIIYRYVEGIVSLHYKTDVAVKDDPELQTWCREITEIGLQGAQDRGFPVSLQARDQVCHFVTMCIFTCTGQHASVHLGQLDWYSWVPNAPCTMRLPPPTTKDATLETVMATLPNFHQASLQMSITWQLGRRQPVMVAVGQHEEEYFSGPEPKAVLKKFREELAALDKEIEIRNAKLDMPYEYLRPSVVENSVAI

[7] = target: T5, Polyunsaturated fatty acid lipoxygenase ALOX15 (Homo sapiens, UniProt P16050); assay: Inhibition of 15-LO in human PMNL using arachidonic acid as substrate preincubated for 15 mins; method in brief: as §1
T5 sequence (P16050 whole entry): T4 sequence (whole entry)

[8] = target: T6, Polyunsaturated fatty acid lipoxygenase ALOX12 (Homo sapiens, UniProt P18054); assay: Inhibition of 12-LO in human PMNL using arachidonic acid preincubated for 15 mins; method in brief: as §1
T6 sequence (P18054 whole entry): T2 sequence (whole entry)

[9] = target: T3, Polyunsaturated fatty acid 5-lipoxygenase; assay: Competitive inhibition of human recombinant 5-LO expressed in Escherichia coli BL21 using 40 uM of arachidonic acid as substrate preincubated for 15 mins measured after 10 mins
Method in brief: (§2)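 Purified 5-LO was pre-incubated with inhibitor or vehicle (0.1% DMSO) for 15 min at 4 °C, then warmed for 30 s at 37 °C. The reaction was started with 2 mM CaCl₂ plus AA at 2.5, 5, 10, 20 or 40 µM and run 10 min at 37 °C. Products were analysed by HPLC. Results are % of uninhibited control, mean ± S.E.M., n = 3.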

[10] = target: T3, Polyunsaturated fatty acid 5-lipoxygenase; assay: Competitive inhibition of human recombinant 5-LO expressed in Escherichia coli BL21 using 5 uM of arachidonic acid as substrate preincubated for 15 mins measured after 10 mins; method in brief: as §2

Activity [1] [%] | Activity [2] [%] | IC50 [3] [µM] | IC50 [4] [µM] | Activity [5] [%] | Activity [6] [%] | IC50 [7] [µM] | IC50 [8] [µM] | IC50 [9] [µM] | IC50 [10] [µM] | SMILES
30.7 | 93.3 | 6.3 | > 10 | 84.1 | 182 |  |  |  |  | Oc1ccc(-c2cccc3c2oc2ccccc23)c(O)c1
95.2 | 85.2 | > 10 | > 10 | 90.4 | 87.3 |  |  |  |  | O=C1C=C(O)C(=O)C(CC2CCCCC2)=C1O
51 | 60.9 | 11 | 0.58 | 5.4 | 87.9 | > 10 | > 10 |  |  | O=C1C=C(O)C(=O)C(CC2CCC3CCCCC3C2)=C1O (stereo not drawn)
57.4 | 96 | > 10 | 6.8 | 42.4 | 108 | > 10 | > 10 |  |  | O=C(Cc1ccc2ccccc2c1)c1ccc(O)cc1O
92.3 | 76.4 | > 10 | > 10 | 56.1 | 89.5 |  |  |  |  | COC1=CC(=O)C(O)=C(Cc2ccc3ccccc3c2)C1=O
110 | 84 | > 10 | > 10 | 103 | 96.4 |  |  |  |  | COC1=CC(=O)C(O)=C(Cc2ccccc2)C1=O
7.1 | 73.1 | 0.28 | 6.7 | 21.2 | 47.9 |  |  |  |  | COC1=CC(=O)C(Oc2ccc3ccccc3c2)=CC1=O
25.6 | 69.3 | 4.6 | 2.8 | 18.6 | 110 | > 10 | > 10 |  |  | CCCCCCc1ccc(O)cc1O [HEXYLRESORCINOL]
37.2 | 79.2 | 7.4 | 2.3 | 8.9 | 191 | > 10 | > 10 |  |  | Oc1ccc(Cc2ccc3ccccc3c2)c(O)c1
74.3 | 95.4 | > 10 | > 10 | 93.3 | 132 |  |  |  |  | O=C1C=C(Cc2ccccc2)C(=O)C=C1O
9.4 | 72.3 | 2.8 | 4.2 | 22.7 | 106 | > 10 | > 10 |  |  | Oc1ccc(-c2ccccc2)c(O)c1
45.2 | 81.1 | 9 | > 10 | 74 | 80.9 |  |  |  |  | O=C1C=C(Cc2ccc3cc(C(=O)O)ccc3c2)C(=O)C=C1O
8 | 60.9 | 4.6 | > 10 | 61.3 | 116 |  |  |  |  | O=C1C=C(c2cccc([N+](=O)[O-])c2)C(=O)C=C1O
30.8 | 46.2 | 0.8 | > 10 | 74.1 | 79.8 |  |  |  |  | O=C1C=C(c2cccc3c2oc2ccccc23)C(=O)C=C1O
15.4 | 91.4 | 3.2 | 2.1 | 10.5 | 58.3 | > 10 | > 10 |  |  | Oc1ccc(-c2cccc3c2Sc2ccccc2S3)c(O)c1
100 | 115 | > 10 | > 10 | 92.8 | 115 |  |  |  |  | Oc1ccc(-c2csc3ccccc23)c(O)c1
47.6 | 77 | 9.4 | > 10 | 60 | 116 |  |  |  |  | Oc1ccc(Cc2ccccc2)c(O)c1
14.2 | 89.8 | 1.4 | 3 | 15.9 | 185 | > 10 | > 10 |  |  | CCCCCCC1=CC(=O)C(O)=CC1=O
8.7 | 71.9 | 0.78 | 2.3 | 5.3 | 147 | > 10 | > 10 | 0.31 | 0.97 | O=C1C=C(Cc2ccc3ccccc3c2)C(=O)C=C1O
84.3 | 90.1 | > 10 | > 10 | 64.1 | 108 |  |  |  |  | O=[N+]([O-])c1cccc(-c2ccc(O)cc2O)c1
